Compound activity (PubChem BioAssay)
Hits are enriched below; roughly 1.4% of the tested compounds scored in any of these assays.
NR1D1 modulator – modulators of human Rev-erb alpha DNA binding; AID 1259318; Rev-erbα–FITC-DNA binding, fluorescence polarization, 90 min; hit rate 0.79% among 370,000; activity, % at 10 µM;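 active = activity above about 14%, limit read from the data; passing the limit was not always enough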;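 note: 0% = DMSO wells with 35 nM protein and 100% = DMSO wells with 750 nM protein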
PG9 Ab binder – PG9 antibody binding by small molecule | inhibition, % at 6.7 µM | hit rate 0.43% among 360,000 | TR-FRET gp120-PG9 antibody binding; in the data active = inhibition above about 8.5%
NR2E3 ag-1 – agonists of human nuclear receptor NR2E3. Q9Y5X4. GST-NR2E3/biotin-RetCOR TR-FRET, 1536-well. inhibition of corepressor binding, % at 4.78 µM. hit rate 0.12% among 320,000. AID 2300;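 active = percent inhibition above the cutoff of mean plus 3 SD of all tested compounds, set per screening campaign, cut at about 20% in these data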;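 note: 0% = DMSO wells and 100% = biotin wells as full block of FRET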
Target sequence (Q9Y5X4 whole entry, looked up): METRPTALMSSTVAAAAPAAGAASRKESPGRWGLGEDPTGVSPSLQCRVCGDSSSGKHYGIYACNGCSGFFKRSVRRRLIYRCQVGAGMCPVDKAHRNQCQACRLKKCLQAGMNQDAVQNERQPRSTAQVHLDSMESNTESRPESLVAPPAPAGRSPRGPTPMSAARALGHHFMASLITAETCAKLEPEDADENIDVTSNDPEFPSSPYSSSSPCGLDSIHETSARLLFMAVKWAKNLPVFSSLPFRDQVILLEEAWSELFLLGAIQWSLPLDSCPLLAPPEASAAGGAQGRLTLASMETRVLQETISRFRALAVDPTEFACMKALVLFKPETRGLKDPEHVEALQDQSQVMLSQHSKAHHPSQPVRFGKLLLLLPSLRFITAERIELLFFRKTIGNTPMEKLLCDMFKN
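Material: NR2E3–RetCOR corepressor complex | Quantity: 1.35 nM GST-tagged NR2E3 final | Schedule: 5 h at 4 °C | Replication: Singlicate compound wells | Reagent: RetCOR corepressor, biotinylated, 7 nM | Controls: Biotin wells as high control, 0.6% DMSO wells as low control | Signal: TR-FRET, Eu(K)-anti-GST donor, streptavidin-D2 acceptor, ex 340, em 617/671 nm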
NR2E3 ag-2 – agonists of human NR2E3 nuclear receptor. CHO-S Gal4-NCOR/VP16-NR2E3 two-hybrid, luciferase. inhibition of corepressor binding, % at 3.98 µM. Q9Y5X4. hit rate 0.35% among 360,000. AID 602229;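 active = inhibition above the mean of all tested compounds plus 3 SD, cut at about 70% in these data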;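 note: 0% = DMSO with NR2E3 transfected cells and 100% = cells lacking NR2E3 construct; higher means lower luciferase signal from less NR2E3 corepressor binding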
NR1D1 mod conf – Rev-erb alpha (human) modulation, hit confirmation. shares compounds with NR1D1 modulator. Rev-erb alpha FITC-DNA binding, fluorescence polarization, 90 min. activation, % at 25 µM. hit rate 61% among 3,000. AID 1259319;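 active = activation at or above a set limit, or at least 3 SD above the negative control mean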;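 note: 0% = 35 nM protein with DMSO and 100% = 750 nM protein high control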
RORg DNA counter – RORgamma DNA-binding activity, dose-response counter-screen; shares compounds with NR1D1 modulator; purified RORgamma protein-FITC-DNA binding, fluorescence polarization; IC50, µM; hit rate 8% among 910;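 active = Compounds whose fitted half-maximal concentration for disrupting protein-DNA binding is below 10 micromolar; the record names Rev-erb in its text, so the target is in doubt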
* = called active by the depositor; i = inactive; x = not tested or not shown; ! = not active in a repeat.

SMILES | NR1D1 modulator | PG9 Ab binder | NR2E3 ag-1 | NR2E3 ag-2 | NR1D1 mod conf | others
Cc1ccc(-c2csc3nc(CN(C)Cc4ccccc4)[nH]c(=O)c23)cc1 | 7 | -1 | 6 | 9 | x
COc1ccccc1-c1nc(SCC(=O)N(C)c2ccccc2)c2c(=O)n(C)c(=O)n(C)c2n1 | 81* | 0 | 4 | 2 | 46* | RORg DNA counter=>40
Cc1cc(NC(=O)CSc2[nH]c(=O)cc(C(F)(F)F)c2C#N)no1 | 5 | -2 | 1 | 7 | x
CCCC(Oc1ccc(Br)cc1)c1nc2c3cc(OC)c(OC)cc3nc(=S)n2[nH]1 (stereo not drawn) | 47* | 0 | 0 | 9 | 39* | RORg DNA counter=i
O=C(Nc1ccc(F)cc1)c1sc2cc(C(F)(F)F)cnc2c1-c1cccs1 | 49* | -13 | -7 | -19 | 21*
O=C(CSc1nnc(-c2ccc(Cl)cc2)n1-c1ccccc1)Nc1ccc(Oc2ccccc2)cc1 | 22* | x | x | x | 10
C#CCN(CC(=O)OCC)S(=O)(=O)CCNC1CC1 | -3 | -1 | x | -16 | x
O=C1CC2c3cc(-c4cc5ccccc5o4)ccc3CCN2C(=O)CN1Cc1ccccc1 (stereo not drawn) | 4 | -2 | x | x | x
CC(=O)Nc1ccc2c(COC(=O)CC3Sc4ccccc4NC3=O)cc(=O)oc2c1 (stereo not drawn) | 53* | -3 | 2 | -8 | 26*
CN1C(=O)c2cc(NC(=O)Nc3ccccc3F)ccc2OC[C@H]2O[C@@H](CC(=O)NCc3ccc(-c4ccccc4)cc3)CC[C@@H]21 | 107* | x | x | x | 70* | RORg DNA counter=>40
O=c1ccc2c(-c3ccccc3)c3ccc(O)cc3oc-2c1 | 102* | -3 | -2 | -14 | 99* | RORg DNA counter=>40
CC1(C(=O)NS(=O)(=O)c2ccccc2Cl)CCN1C(=O)CC1CC1 (stereo not drawn) | 4 | 0 | x | 1 | x
Cn1c2ccccc2c(=O)c2cc(C#Cc3ccsc3)ccc21 | 22* | 0 | 2 | -25 | 16
CCOC(=O)Cn1c(=NC(=O)c2cccs2)sc2cc(C(=O)OC)ccc21 | 85* | 1 | -4 | -35 | 75* | RORg DNA counter=>40
COc1ccc(-c2cc(-c3ccc(C)cc3)nc(SCc3nnc(-c4ccccc4)o3)c2C#N)cc1OC | 80* | -2 | -1 | -4 | 37* | RORg DNA counter=>40
O=C1c2cccc3cccc(c23)C(=O)N1Cc1cccnc1 | 5 | 0 | 3 | -2 | x
Cn1cc(SCC(=O)NCC2CCCO2)c2ccccc21 (stereo not drawn) | 30* | -2 | 3 | 2 | 1
O=C(O)c1cnn(-c2nc(-c3ccc(F)cc3)cs2)c1C(F)(F)F | 2 | 4 | 6 | -99 | x
CCOC(=O)Cn1c(=NC(=O)c2nc3ccccc3s2)sc2cc(S(N)(=O)=O)ccc21 | 48* | -11 | -66 | 8 | 29*
COC(CNC(=O)c1ccc2nc(-c3cccs3)c(-c3cccs3)nc2c1)OC | 27* | -18 | 1 | -10 | 8
Cc1cc(=O)[nH]c(SCC(=O)Nc2ccc(Cl)cc2)n1 | 0 | x | x | x | x
Cc1ccc(S(=O)(=O)N(C)C[C@H]2Oc3ncc(-c4ccccc4)cc3C(=O)N([C@@H](C)CO)C[C@@H]2C)cc1 | 8 | -1 | x | -11 | x
O=C(NC1CCSc2ccccc21)c1ccc(F)cc1 (stereo not drawn) | -1 | 1 | 3 | -1 | x
Cc1ccccc1NC(=O)c1ccccc1NC(=O)Cc1cccc2ccccc12 | -5 | -1 | -1 | -12 | x
CC(C)Cn1c(=O)c(C(=O)Nc2ccccc2S(N)(=O)=O)c(O)c2ccccc21 | 56* | 4 | 6 | -43 | 29*
SMILES | NR1D1 modulator | PG9 Ab binder | NR2E3 ag-1 | NR2E3 ag-2 | NR1D1 mod conf | others
CCCCCCCCCCCCCCCC[n+]1ccccc1 | 25*! | -1 | x | 4 | -3
Cc1nc(SCC(=O)Nc2sccc2C(N)=O)c2c(C)c(C)sc2n1 | -5 | -1 | x | 31 | x
O=C(Cc1ccc(Cl)cc1Cl)Nc1ccncc1 | -4 | 0 | -2 | 64 | x
O=C(c1ccccc1)c1nn(-c2cccc(Cl)c2)c2nc(-c3ccccc3)cc(=O)n12 | 24* | 0 | -2 | -3 | 14
Cc1cc(-n2c(C)cc(C(=O)COc3ccccc3[N+](=O)[O-])c2C)no1 | x | -3 | 1 | -46 | x
Cc1nc2ncccn2c1-c1csc(Nc2cccc(C(=O)O)c2)n1 | 1 | -9 | -4 | -19 | x
CCOC(=O)c1ccccc1NC(=O)c1cncc(Br)c1 | 94* | 1 | x | -10 | 77* | RORg DNA counter=>40
Cc1ccc(CN2C(=O)C3CCCN3c3ccc(C#N)cc32)cc1 (stereo not drawn) | x | x | -2 | x | x
COc1ccc(Cc2nc3ccccc3n2CC(=O)N/N=C/c2ccc(O)cc2)cc1OC | -3 | -2 | -2 | -15 | x
CSc1cc(CS(=O)(=O)c2ccccc2)nc(-c2ccccc2)n1 | 20* | -1 | 0 | 7 | 28*
N#C/C(=C/c1ccc(N2CCCCC2)o1)C(=O)Nc1ccc2ccccc2c1 | 67* | -1 | x | -42 | 25*
CCOc1cc(/C=C2\C(=O)NN(c3ccccc3)C2=O)cc([N+](=O)[O-])c1O | -9 | -14 | 1 | -8 | x
COc1ccc(NS(=O)(=O)c2ccc(N3CCCCC3)c(NC(=O)C(C)NC(N)=O)c2)cc1 (stereo not drawn) | 7 | -3 | x | 12 | x
O=c1c2ccccc2[nH]c(=S)n1Cc1ccccc1 | 19* | 0 | 4 | 11 | 6
CC(=O)Nc1nc(CC(C)C)cc2c1c(=O)oc1ccccc12 | 27* | 6 | 2 | -15 | 3
C=CCNC(=O)NCC1CCN(Cc2ccc(OC)cc2)CC1 | 1 | x | x | x | x
Cc1nc(SCC(=O)NCc2ccco2)c2c(C)c(C)sc2n1 | -2 | -3 | 1 | 2 | x
COC(=O)[C@]12CCCCC=C1N(CCC1=CCCCC1)C(=O)[C@H](CC(=O)NCCC(C)C)C2 | 4 | -1 | x | -60 | x
CC(=O)N1c2ccccc2S(=O)(=O)c2c1ccc1ccccc21 | 23* | 1 | x | -10 | -2
CCc1ccc2nc(/N=C(\N)NC(=O)c3ccccc3)nc(C)c2c1 | 23* | -3 | 3 | -55 | 0
CCN(CC)c1ccc2cc(C=O)c(=O)oc2c1 | 90* | -7 | -3 | -12 | 74* | RORg DNA counter=>40
CCOC(=O)CC(=O)CSc1nc2ccc(C)cc2cc1C#N | 2 | -12 | 6 | -128 | x
COc1ccccc1C(=O)Nc1nnc(S(=O)(=O)N2CCN(c3ccc(F)cc3)CC2)s1 | 18* | -1 | 2 | -25 | 2
CCCC[C@@H](CC)COC(=O)c1ccccc1O | 2 | x | x | x | x
